Data: ChEMBL document CHEMBL3603837, “Indole Glucocorticoid Receptor Antagonists Active in a Model of Dyslipidemia Act via a Unique Association with an Agonist Binding Site” (J Med Chem, 2015)
The source made the active and inactive calls. No cut-off for these calls is given here.

Key:
[1] = Clearance in rat at 1 mg/kg, iv; assay type: ADME, organism-based; conditions: in vivo
[2] = AUC in rat at 1 mg/kg, iv; assay type: ADME, organism-based; conditions: in vivo
Syrian golden hamster [3] = experiment: Reduction in LDL level in high fat and high cholesterol diet fed Syrian golden hamster at 30 mg/kg, po qd for 14 days; assay type: functional; conditions: Mesocricetus auratus, 336 h
Procedure, shortened: (§1)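 Groups of Syrian golden hamsters (n = 6) kept on a high fat, high cholesterol diet for 14 days, dosed orally at 30 mg/kg once daily. Plasma HDL and LDL compared against untreated HFHC controls; mean with standard errors.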

[4] = AUC in rat at 3 mg/kg, po; assay type: ADME, organism-based; conditions: in vivo
[5] = Tmax in rat at 3 mg/kg, po; assay type: ADME, organism-based; conditions: in vivo
Rattus norvegicus [6] = experiment: Prevention of atypical antipsychotic quetiapine associated weight gain in Wistar rat at 10 mg/kg, po for 14 days; assay type: functional, organism-based
Procedure, shortened: (§2)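 Prophylactic protocol in lean female Wistar rats (n = 9−10 per group). A dose response of test compound was given orally together with quetiapine at a fixed 10 mg/kg, concurrently for 14 days.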

[7] = Half life in rat at 1 mg/kg, iv; assay type: ADME, organism-based; conditions: in vivo
[8] = Cmax in rat at 3 mg/kg, po; assay type: ADME, organism-based; parameters: dose 3 mg/kg, route oral; conditions: in vivo
Syrian golden hamster [9] = experiment: Increase in HDL level in high fat and high cholesterol diet fed Syrian golden hamster at 30 mg/kg, po qd for 14 days; assay type: functional, Mesocricetus auratus; procedure, shortened: as §1
[10] = Volume of distribution at steady state in rat at 1 mg/kg, iv; assay type: ADME, organism-based; conditions: in vivo, read-out: Vdss
[11] = Oral bioavailability in rat at 3 mg/kg; assay type: ADME, organism-based; conditions: in vivo
[12] = Half life in rat at 3 mg/kg, po; assay type: ADME, organism-based; conditions: in vivo
Rattus norvegicus [13] = experiment: Toxicity in Wistar rat model of atypical antipsychotic quetiapine-induced weight gain assessed as effect on food intake at 10 mg/kg, po for 14 days; assay type: organism-based; conditions: in vivo, 336 h; procedure, shortened: as §2
[14] = biological target: T1, Glucocorticoid receptor (Homo sapiens) (UniProt P04150); experiment: Displacement of [3H]-dexamethasone from human glucocorticoid receptor expressed in HEK293 cells at 10 uM by scintillation counting based radioligand competition binding assay; assay type: cell-based
T1 sequence (whole entry): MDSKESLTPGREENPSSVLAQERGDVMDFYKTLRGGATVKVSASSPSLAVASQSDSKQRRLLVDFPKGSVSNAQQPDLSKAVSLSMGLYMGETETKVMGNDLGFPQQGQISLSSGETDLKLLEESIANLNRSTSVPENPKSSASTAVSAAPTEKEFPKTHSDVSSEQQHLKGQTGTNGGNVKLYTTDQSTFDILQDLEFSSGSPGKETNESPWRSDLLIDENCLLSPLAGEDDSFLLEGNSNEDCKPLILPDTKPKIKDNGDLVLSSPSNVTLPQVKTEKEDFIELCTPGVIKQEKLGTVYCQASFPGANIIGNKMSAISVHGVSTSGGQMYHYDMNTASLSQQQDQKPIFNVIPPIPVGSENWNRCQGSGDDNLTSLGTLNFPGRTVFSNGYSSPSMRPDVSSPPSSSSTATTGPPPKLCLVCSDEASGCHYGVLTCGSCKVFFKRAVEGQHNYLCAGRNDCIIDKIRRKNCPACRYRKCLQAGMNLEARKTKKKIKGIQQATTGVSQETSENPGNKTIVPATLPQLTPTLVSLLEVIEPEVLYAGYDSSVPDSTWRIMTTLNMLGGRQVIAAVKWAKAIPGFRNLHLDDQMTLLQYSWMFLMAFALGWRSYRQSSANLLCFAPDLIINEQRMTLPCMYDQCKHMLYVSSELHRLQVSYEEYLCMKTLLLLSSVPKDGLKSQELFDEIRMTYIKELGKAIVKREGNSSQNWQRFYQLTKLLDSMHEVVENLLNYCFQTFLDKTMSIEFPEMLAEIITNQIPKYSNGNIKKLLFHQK
Procedure, shortened: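 Competition binding with 0.3 nM [3H]-dexamethasone and 20 μg 293-GR lysate per well; nonspecific binding defined with 0.5 μM dexamethasone. Incubated overnight at 4 °C, free ligand removed with charcoal–dextran, then scintillation counting. Percent inhibition at 10 μM was calculated.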

Row | Structure (SMILES) | clearance [1] [mL/min/kg] | AUC [2] [ng·h/mL] | inhibition in vivo at 30 mg/kg (Syrian golden hamster [3]) [%] | AUC [4] [ng·h/mL] | Tmax [5] [h] | inhibition (Rattus norvegicus [6]) | half-life [7] [h] | Cmax [8] [ng/mL] | Activity (Syrian golden hamster [9]) [%] | Vd [10] [L/kg] | bioavailability [11] [%] | half-life [12] [h] | Activity (Rattus norvegicus [13]) | Activity [14]
1 | COc1cc(F)ccc1-c1c(CN(C)Cc2ccccc2)[nH]c2c(NS(C)(=O)=O)cc(C(C)C)cc12 | 58.2 | 315 | 74 | 488 | 4 | Active | 3.96 | 63.3 | 73 | 13.8 | 51.9 | 3.31 | Non-toxic | –
2 | COc1cc(F)ccc1-c1c(CN(C)Cc2ccccc2)[nH]c2c(N)cc(F)cc12 | – | – | – | – | – | – | – | – | – | – | – | – | – | inactive
